Published values collected from several papers.
Compare with care: the assays were run in different laboratories.
MET M1250T: Hepatocyte growth factor receptor (MET, Homo sapiens, UniProt P08581, M1250T)

Nc1cnc(N2CCc3cc(S(=O)(=O)Nc4c(F)cc(Cl)cc4F)cc(N4CCCC4=O)c32)nc1 — remaining binding (Hepatocyte growth factor receptor (MET, Homo sapiens, UniProt P08581, Y1235D); cell-free assay, competition with immobilised ligand; 1 µM): 69%
C[C@@H]1CCN(c2nccc(-c3cnn4ncccc34)n2)C1 — remaining binding (Hepatocyte growth factor receptor (MET, Homo sapiens, UniProt P08581); binding; 1 µM): 84%
Cc1cc(NC(=O)c2cccc3cc(-c4cccc5[nH]nc(N)c45)ccc23)ccc1F — activity vs control (Hepatocyte growth factor receptor (MET, Homo sapiens, UniProt P08581, Y1230C); enzyme activity, inhibitor; 0.1 µM): 92%
F[C@@H]1CCN(c2nccc(-c3cnn4ncccc34)n2)C1 — remaining binding (MET M1250T; binding; 1 µM): 100%
CC(=O)Nc1c(C(C)=O)c(=O)n(C)c2nc(-c3ccc(Cl)cc3Cl)c(-c3ccc(Cl)cc3)cc12 — remaining binding (MET M1250T; cell-free assay, competition with immobilised ligand; 1 µM): 100%
Cc1ccc(NC(=O)c2ccc(C)c(C(F)(F)F)c2)cc1C#Cc1nn(C2CCC(O)CC2)c2ncnc(N)c12 (stereo not drawn) — remaining signal (MET M1250T; cell-free assay; 10 µM): 136%
O=C(NCCCC1CCCCC1)c1ccc(CNC(=O)c2cnn(-c3ccccc3)c2C(F)(F)F)cc1 — remaining binding (MET M1250T; cell-free assay, competition with immobilised ligand; 0.1 µM): 76%
CNC(=O)c1cc2c(Oc3ccc(NC(=O)C4(C(=O)Nc5ccc(F)cc5)CC4)cc3)ccnc2cc1OC — inhibition (Hepatocyte growth factor receptor (MET, Homo sapiens, UniProt P08581, Y1230H); enzyme activity, inhibitor, radiometric; 1 µM): 99%
Cc1cnc(NC2CCOCC2)nc1-n1cnc(C(=O)NC(CN)c2cc(F)cc(Cl)c2)c1 (stereo not drawn) — remaining activity (Hepatocyte growth factor receptor (MET, Homo sapiens, UniProt P08581, D1228N); enzyme activity, inhibitor, radiometric; 1 µM): 97%
